Assay results reported in article PMC11167341 (RSC Advances, 2024).

Tests used:
Format in all cases: cell-based
MCF-7 = assay: Antiproliferative SRB assay, MCF-7; settings: Homo sapiens, MCF7, 72 h, read-out: MCF-7 IC50 (μM) ± SD
In short: (§1)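 Cells from ATCC, grown in RPMI-1640 with 10% heat-inactivated FBS and penicillin–streptomycin at 37 °C, 5% CO2. They were trypsinized and seeded 24 h before treatment. Test compound was given at 0.01, 0.1, 1, 10 and 100 μg mL−1 for 72 h beside untreated controls. Cells were fixed in 10% TCA (1 h, 4 °C), stained with 0.4% SRB (10 min, dark), rinsed in 1% acetic acid, dissolved in Tris–HCl, and read at 540 nm.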

HepG2 = assay: Antiproliferative SRB assay, HepG2; settings: Homo sapiens, HepG2, 72 h, read-out: HepG2 IC50 (μM) ± SD
In short: as §1

HCT116 = assay: Antiproliferative SRB assay, HCT116; settings: Homo sapiens, HCT-116, 72 h, read-out: HCT116 IC50 (μM) ± SD
In short: as §1

EA.hy926 = assay: SRB assay on normal cells EA.hy926; settings: Homo sapiens, EA.hy 926, 72 h, read-out: EA.hy926 IC50 (μM) ± SD
In short: as §1

Row | Structure (SMILES) | IC50 (MCF-7) | IC50 (HepG2) | IC50 (HCT116) | IC50 (EA.hy926)
1 | N#CCC(=O)NNc1nc(-c2ccccc2)cs1 [compound 7, 2-cyano-N′-(4-phenylthiazol-2-yl)acetohydrazide] | 10.3 µM | 9.9 µM | 6.5 µM | 11.6 µM
2 | O=C(NNc1nc(-c2ccccc2)cs1)c1cc2ccccc2oc1=O [6a, 2-Oxo-N′-(4-phenylthiazol-2-yl)-2H-chromene-3-carbohydrazide] | 72.9 µM | 36.5 µM | 82.5 µM | 31.9 µM
3 | COc1cccc2c1C(=O)c1c(O)c3c(c(O)c1C2=O)C[C@@](O)(C(=O)CO)C[C@@H]3O[C@H]1C[C@H](N)[C@H](O)[C@H](C)O1 [Doxorubicin, reference compound] | 2.1 µM | 1.6 µM | 1.9 µM | 1.7 µM
